Results reported in ChEMBL document CHEMBL4184306 (Bioorg Med Chem Lett, 2018).
≈ marks a conversion by molar mass, not a printed value.

Assays:
[1] = test system: A2780; assay: Growth inhibition of human A2780 cells after 72 hrs by SRB assay; format: functional, cell-based; conditions: A2780, 72 h
[2] = test system: OVCAR-8; assay: Growth inhibition of human OVCAR8 cells after 72 hrs by SRB assay; format: functional, cell-based; conditions: OVCAR-8, 72 h
[3] = Growth inhibition of human A2780cis cells after 72 hrs by SRB assay; format: functional, cell-based
[4] = test system: Plasmodium falciparum; assay: Antiplasmodial activity against Plasmodium falciparum Dd2 by SYBR Green I fluorescence assay; format: functional, organism-based
[5] = Growth inhibition of SV-40 immortalized human ovarian epithelial cells after 72 hrs by SRB assay
[6] = test system: A2780 (human); assay: Selectivity index, ratio of IC50 for SV-40 immortalized human ovarian epithelial cells to IC50 for human A2780 cells
[7] = Aqueous solubility of the compound in phosphate buffer at pH 7.4 measured after 24 hrs by HPLC method; format: physicochemical
In short: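 Measured in phosphate buffer at pH 7.4 and 37 °C, with the dissolved compound quantified by high-performance liquid chromatography.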

[8] = test system: A2780; assay: Growth inhibition of human A2780 cells after 48 hrs by MTT assay; format: functional, cell-based; conditions: A2780, 48 h
[9] = Growth inhibition of SV-40 immortalized human ovarian epithelial cells after 48 hrs by MTT assay
[10] = Growth inhibition of human A2780cis cells after 72 hrs by MTT assay; format: functional, cell-based
[11] = test system: Plasmodium falciparum; assay: Antiplasmodial activity against chloroquine sensitive Plasmodium falciparum FCR-3/Gambia assessed as [3H]hypoxanthine incorporation after 72 hrs; format: functional, organism-based
[12] = test system: Plasmodium falciparum; assay: Antiplasmodial activity against chloroquine and artemisinin sensitive Plasmodium falciparum FCR-3/Gambia after 72 hrs; format: functional, organism-based

SMILES	IC50 [1] [µM]	IC50 [2] [µM]	IC50 [3] [µM]	IC50 [4] [µM]	IC50 [5] [µM]	selectivity ratio [6]	solubility at 24 h [7] [µg/mL]	IC50 [8] [µM]	IC50 [9] [µM]	IC50 [10] [µM]	IC50 [11] [µM]	IC50 [12] [µM]
CC(C)(C)C1=CC(=O)C(C(C)(C)C)=CC1=O	34	51.2	42.5	4.2	117							
CC1=C(Cl)C(=O)C(C(C)(C)C)=C(Cl)C1=O	4.5	6	4.2	16.2	3.1	< 1						
CC(C)(C)CC(C)(C)C1=CC(=O)C(C(C)(C)CC(C)(C)C)=CC1=O	44.2	56.5	51.8	116	> 200	> 4.6						
CC1=C(Br)C(=O)C(C(C)C)=C(Br)C1=O [Dibromothymoquinone]	4.9	3.6	5.3	30	7.3	1.5						
CC1=CC(=O)C=C(C)C1=O	3.2	5.2	2.9	10.4	5.3	1.7	5040 (≈ 37 mM)					
Cc1cc(O)ccc1O [METHYLHYDROQUINONE]	5.7	6.2	4.7	134	6.3							
CCC(C)(C)C1=CC(=O)C(C(C)(C)CC)=CC1=O	36.1	54.2	48.8	78.8	> 200	> 5						
CC1=C(N)C(=O)C(C(C)C)=CC1=O	19.9	35.1	19.3	19.3	139	7.1						
CC1=C(N(C)C)C(=O)C=CC1=O	16.7	35.6	20.5	191	28.2	1.3						
CC1=CC(=O)C(Nc2ccc(F)cc2)=CC1=O	15	32	21.8	100	20.2	1.3						
Cc1cc(O)cc(C)c1O	3.6	8.3	3.6	15.4	7.8	2.1						
CNC1=C(C)C(=O)C=C(C(C)C)C1=O	14	12.9	7.3	52.7	36.8	5						
Cc1c(O)c(Br)c(C(C)C)c(O)c1Br	3.4	11.6	4.8	25.6	11	3.2						
CC(=O)O[C@H]1C(=O)[C@@]2(C)[C@H]([C@H](OC(=O)c3ccccc3)[C@]3(O)C[C@H](OC(=O)[C@H](O)[C@@H](NC(=O)c4ccccc4)c4ccccc4)C(C)=C1C3(C)C)[C@]1(OC(C)=O)CO[C@@H]1C[C@@H]2O [PACLITAXEL]	0.009	0.01						0.05	0.03	0.003 to 0.004	0.003 to 0.006	
Cc1cc(O)c(C(C)C)cc1O	3.1	8.9	9.8	15.9	14	4.5						
CC1=CC(=O)C(C(C)C)=CC1=O [THYMOQUINONE]	7.9	11.6	7.8	25	17.8		468 (≈ 2.85 mM)					1.2
CCNC1=C(C)C(=O)C=C(C(C)C)C1=O	12.6	16	9.6	11.1	30.3	3.1						
CC(C)(C)C1=CC(=O)C=CC1=O	5.7	10	4.9	15.6	10.3	1.8						
CC1=CC(=O)C(C(C)(C)C)=CC1=O	7.5	13.5	7.9	19.7	55.8	7.5						
CC1=CC(=O)C(N(C)C)=CC1=O	6.2	5.6	4.7	9.9	7.9	1.7	8320 (≈ 50.4 mM)					
CC(C)(C)C1=CC(=O)C=C(C(C)(C)C)C1=O	24.6	37.4	31.1	29.5	51.5							
CC1=CC(=O)C=CC1=O [Cresoquinone]	12.1	13.4	11.8		6	< 1						
Cc1cc(O)c(C(C)(C)C)cc1O	6.4	12.2	11.5	17.9	85.6	13.4						
